ChEMBL document CHEMBL1255233, “The P-113 fragment of histatin 5 requires a specific peptide sequence for intracellular translocation in Candida albicans, which is independent of cell wall binding” (Antimicrob Agents Chemother, 2008)
The source made the active and inactive calls. The rule behind the calls is not given here.

Columns and labels:
Candida albicans [1] = assay: Candidacidal activity against wild type Candida albicans CAF4-2 after 3 hrs by radial diffusion assay in presence of 100 mM NaPB; format: functional, organism-based
Procedure, shortened: (§1)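 C. albicans cells grown in YNB were set into underlay gels. Peptides were loaded into punched wells and incubated overnight. Clear-zone diameters (10 units = 1 mm) were plotted against peptide concentration and converted to cell death. Incubation was in 10 mM or 100 mM NaPB. Means and SD from three independent experiments.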

Candida albicans [2] = assay: Candidacidal activity against wild type Candida albicans CAF4-2 at >62 uM after 3 hrs by radial diffusion assay; format: functional, organism-based; procedure, shortened: as §1
Candida albicans [3] = assay: Candidacidal activity against wild type Candida albicans CAF4-2 at >62 uM after 3 hrs by radial diffusion assay in presence of 100 mM NaPB; format: functional, organism-based; procedure, shortened: as §1
[4] = molecular target: Heat shock protein SSA2 (Candida albicans (strain SC5314 / ATCC MYA-2876) (Yeast)) (UniProt P46587); assay: Binding affinity to Candida albicans AKRLIGRKFDDHE region of Ssa2 at 2 uM by chemiluminescence assay
Heat shock protein SSA2 (Candida albicans (strain SC5314 / ATCC MYA-2876) (Yeast)), sequence (P46587 whole entry): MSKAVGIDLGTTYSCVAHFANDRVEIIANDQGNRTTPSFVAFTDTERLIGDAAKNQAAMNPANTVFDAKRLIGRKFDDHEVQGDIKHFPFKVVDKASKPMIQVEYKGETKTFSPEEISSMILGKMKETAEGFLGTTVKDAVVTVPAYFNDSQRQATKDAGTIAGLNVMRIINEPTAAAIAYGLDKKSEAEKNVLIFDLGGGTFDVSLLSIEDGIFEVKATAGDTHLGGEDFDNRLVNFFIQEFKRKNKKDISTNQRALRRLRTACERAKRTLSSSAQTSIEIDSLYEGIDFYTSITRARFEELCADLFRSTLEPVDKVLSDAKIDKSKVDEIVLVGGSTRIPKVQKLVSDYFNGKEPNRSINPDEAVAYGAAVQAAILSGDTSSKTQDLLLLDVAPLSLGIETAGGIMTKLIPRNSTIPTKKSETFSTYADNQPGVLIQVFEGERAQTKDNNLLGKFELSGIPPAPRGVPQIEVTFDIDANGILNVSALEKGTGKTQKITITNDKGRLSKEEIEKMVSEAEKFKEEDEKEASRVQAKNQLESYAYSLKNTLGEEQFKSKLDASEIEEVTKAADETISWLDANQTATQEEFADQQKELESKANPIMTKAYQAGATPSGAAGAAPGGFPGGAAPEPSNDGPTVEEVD
Procedure, shortened: (§2)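 Overlapping Ssa2p peptides spotted on cellulose-β-alanine membranes; methanol rinse, TBS (pH 8.0) washes, 2 h blocking in albumin/biotin-free buffer at room temperature. Biotin-labeled peptide (2 µM) in blocking buffer, 3 h at room temperature, washed; streptavidin-HRP (1:20,000) 1 h; chemiluminescent detection and imaging. Repeatability confirmed by reprobing after regeneration (30 min, 50°C).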

[5] = molecular target: Heat shock protein SSA2 (Candida albicans (strain SC5314 / ATCC MYA-2876) (Yeast)) (UniProt P46587); assay: Binding affinity to Candida albicans KRKNKKDISTNQR region of Ssa2 at 2 uM by chemiluminescence assay; procedure, shortened: as §2
Candida albicans [6] = assay: Candidacidal activity against wild type Candida albicans CAF4-2 assessed as cell death at 31.5 uM treated for 1 hr measured after 48 hrs by microdilution plate assay; format: functional
Candida albicans [7] = assay: Candidacidal activity against Candida albicans CAF4-2 having ssa1delta mutation assessed as cell death at 31.5 uM treated for 1 hr measured after 48 hrs by microdilution plate assay; format: functional
Candida albicans [8] = assay: Candidacidal activity against Candida albicans CAF4-2 having ssa2delta mutation assessed as cell death at 31.5 uM treated for 1 hr measured after 48 hrs by microdilution plate assay; format: functional
Candida albicans [9] = assay: Candidacidal activity against Candida albicans CAF4-2 having ssa1delta mutation assessed as cell death below 31.5 uM treated for 1 hr measured after 48 hrs by microdilution plate assay; format: functional, organism-based
Candida albicans [10] = assay: Candidacidal activity against Candida albicans CAF4-2 having ssa2delta mutation assessed as cell death below 31.5 uM treated for 1 hr measured after 48 hrs by microdilution plate assay; format: functional, organism-based
Candida albicans [11] = assay: Candidacidal activity against wild type Candida albicans CAF4-2 assessed as cell death below 31.5 uM treated for 1 hr measured after 48 hrs by microdilution plate assay; format: functional, organism-based
Procedure, shortened: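 Candidacidal microdilution assay: 1 x 10^6 cells exposed to peptide for 1 h, diluted to quench, plated on YNB agar. Loss of viability = [1 − (colonies treated/colonies control)] x 100. Means and SD from three independent experiments.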

Candida albicans [12] = assay: Candidacidal activity against Candida albicans CAF4-2 having ssa1delta mutation after 3 hrs by radial diffusion assay; format: functional, organism-based
Procedure, shortened: (§3)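 Radial diffusion: C. albicans cells incorporated into underlay gels; peptides loaded into wells punched in the gel and incubated overnight. Clear-zone diameters (no growth) converted to cell death and plotted against peptide concentration. Means and SD of three independent experiments.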

Candida albicans [13] = assay: Candidacidal activity against Candida albicans CAF4-2 having ssa2delta mutation after 3 hrs by radial diffusion assay; format: functional, organism-based; procedure, shortened: as §3
Candida albicans [14] = assay: Candidacidal activity against wild type Candida albicans CAF4-2 after 3 hrs by radial diffusion assay; format: functional, organism-based; procedure, shortened: as §1
Candida albicans [15] = assay: Candidacidal activity against wild type Candida albicans CAF4-2 after 3 hrs by radial diffusion assay in presence of 10 mM NaPB; format: functional, organism-based; procedure, shortened: as §1
[16] = Drug uptake in Candida albicans CAF4-2 cytoplasm at 31.5 uM within 5 mins by SDS-PAGE in presence of 10 mM NaPB; format: ADME
Procedure, shortened: (§4)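 Cells in 10 mM NaPB with biotin-labeled peptide (31.5–32 µM) at 37°C for 5–90 min. After β-ME cell-wall extraction, cells bead-lysed at 4°C in NaPB with protease inhibitors; cytosol from 13,000 rpm spin. Cytosolic protein (10 µg/lane) on Tricine SDS-PAGE, streptavidin-HRP blot, quantitated against peptide standards.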

[17] = Drug uptake in Candida albicans CAF4-2 cell wall extract at 31.5 uM within 5 mins by SDS-PAGE in presence of 10 mM NaPB; format: ADME, cell-based; conditions: caf4-2, 5 min
Procedure, shortened: (§5)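 Wild-type or ssa2 cells were incubated with biotin-labeled peptide (31.5 µM) in 10 mM NaPB at 37°C for 5–90 min. Cell wall was extracted with 1% β-ME in ammonium carbonate (pH 8.0), 30 min at 37°C. Cytosol was obtained by glass-bead lysis with protease inhibitors. Extracts (10 µg/lane) were run on 16% Tricine SDS-PAGE, blotted, and detected with streptavidin-HRP. Amounts were quantified against peptide standards (0.06125–0.5 µg) and expressed per 10^7 cells.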

Candida albicans [18] = assay: Drug uptake in Candida albicans CAF4-2 assessed as reduction of free drug in cell supernatant at 31.5 uM after 15 mins by slot blot assay; format: ADME, organism-based; conditions: in vivo, 0.25 h
Procedure, shortened: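 Early-log cells (1 x 10^8) were washed and suspended in 10 mM NaPB with biotin-labeled peptide (31.5 µM) for 5–90 min with shaking. After centrifugation at 4°C, supernatants were applied to PVDF by slot blot. The membrane was blocked in 3% milk/TBST, probed with streptavidin-HRP (1:1,000), and developed for remaining free peptide.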

Candida albicans [19] = assay: Drug uptake in Candida albicans CAF4-2 having ssa2delta mutation assessed as reduction of free drug in cell supernatant at 31.5 uM after 30 mins by slot blot assay; format: ADME, organism-based; conditions: in vivo, 0.5 h
Procedure, shortened: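 Supernatant depletion: wt and ssa2 cells (1 x 10^8 in 1 ml 10 mM NaPB) incubated with 31.5 µM biotin-labeled peptide for 5–90 min with shaking. Cells pelleted at 4°C; 50 µl of supernatant slot-blotted onto PVDF, blocked with milk, probed with streptavidin-HRP. Buffer-only cells used as control.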

[20] = Drug uptake in Candida albicans CAF4-2 beta-ME extracted cell wall protein assessed per 10^7 cells at 31.5 uM within 5 mins by SDS-PAGE in presence of 10 mM NaPB; format: ADME, cell-based
Procedure, shortened: (§6)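 Early-log cells (1 x 10^8) washed and suspended in 10 mM NaPB with 31.5 µM biotin-labeled peptide at 37°C with shaking, sampled at timepoints to 90 min. Cell wall released with 1% β-ME in ammonium carbonate pH 8.0, 30 min, 37°C. Extract run on 16% Tricine SDS-PAGE (10 µg/lane), blotted, detected with streptavidin-HRP, quantitated against peptide standards.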

[21] = Drug uptake in Candida albicans CAF4-2 beta-ME extracted cell wall protein assessed per 10^7 cells at 31.5 uM within 15 mins by SDS-PAGE in presence of 10 mM NaPB; format: ADME, cell-based; conditions: 0.25 h; procedure, shortened: as §6
[22] = Drug uptake in Candida albicans CAF4-2 cytoplasmic extract assessed per 10^7 cells at 31.5 uM within 15 mins by SDS-PAGE in presence of 10 mM NaPB; format: ADME, Cytoplasm; conditions: 0.25 h; procedure, shortened: as §5
[23] = Drug uptake in Candida albicans CAF4-2 cytoplasmic extract assessed per 10^7 cells at 31.5 uM after 90 mins by SDS-PAGE in presence of 10 mM NaPB; format: ADME, Cytoplasm; conditions: 1.5 h; procedure, shortened: as §5
[24] = Drug uptake in Candida albicans CAF4-2 having ssa2delta mutation cytoplasmic extract assessed per 10^7 cells at 31.5 uM upto 30 mins by SDS-PAGE in presence of 10 mM NaPB; format: ADME, Cytoplasm; conditions: 0.5 h; procedure, shortened: as §4

For H-AQRHHGYKRQFH-OH [listing 1 of 2 here], the Activity (Candida albicans [1]) was “inactive”, the Activity (Candida albicans [2]) was “Active” and the Activity (Candida albicans [3]) was “inactive”. The Activity [4] was “inactive”, the Activity [5] was “inactive” and the Activity (Candida albicans [6]) was under 10%. The Activity (Candida albicans [7]) was under 10%, the Activity (Candida albicans [8]) was under 10% and the Activity (Candida albicans [9]) was “inactive”. The Activity (Candida albicans [10]) was “inactive”, the Activity (Candida albicans [11]) was “inactive” and the Activity (Candida albicans [12]) was “inactive”. For the same substance, the Activity (Candida albicans [13]) was “inactive”, the Activity (Candida albicans [14]) was “inactive” and the Activity (Candida albicans [15]) was “Active”.
With H-AKRHHGYKRKFH-OH [listing 1 of 2 here] the Drug uptake [16] was “Active”, the Drug uptake [17] was “Active” and the Drug uptake (Candida albicans [18]) was “Active”. The Drug uptake (Candida albicans [19]) was “Active”, the Drug uptake [20] was 0.1 µg and the Drug uptake [21] was “Active”. For the same substance, the Drug uptake [22] was 0.26 µg, the Drug uptake [23] was 0.2 µg and the Drug uptake [24] was under 0.2 µg.
With H-AKRHHGYKRKFH-OH [listing 2 of 2 here] the Activity (Candida albicans [1]) was “inactive”, the Activity [4] was “Active” and the Activity [5] was “Active”. For the same substance, the Activity (Candida albicans [6]) was 90%, the Activity (Candida albicans [7]) was 90% and the Activity (Candida albicans [8]) was 76%. The Activity (Candida albicans [9]) was “inactive”, the Activity (Candida albicans [10]) was “inactive” and the Activity (Candida albicans [12]) was “Active”. For the same substance, the Activity (Candida albicans [13]) was “inactive”, the Activity (Candida albicans [14]) was “Active” and the Activity (Candida albicans [15]) was “Active”.
Substance H-AQRHHGYKRQFH-OH [listing 2 of 2 here] has a Drug uptake [20] of 0.15 µg and a Drug uptake [21] of 0.2 µg.
